Laboratory results taken from ChEMBL document CHEMBL1155469, “Peptide nucleic acids conjugated to short basic peptides show improved pharmacokinetics and antisense activity in adipose tissue” (J Med Chem, 2010).
Activity calls are given as the source filed them.

Legend:
BCL1 [1] = test: Inhibition of CD40 protein expression in mouse BCL1 cells after 62 hrs by Western blotting; format: functional, cell-based; details: BCL1, 62 h
Mus musculus [2] = test: Acute toxicity in Balb/C mouse assessed as change in spleen weight at 1.5 to 6.0 umol/kg, ip administered thrice a week for 2 weeks measured 48 hrs after last dose; format: organism-based; details: in vivo
Outline: (§1)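 Male Balb/c mice aged 6–8 weeks, n=4 per group, dosed i.p. with compound suspended in PBS and filter sterilized, 10 ul/g body weight. Body weight tracked throughout the live phase. Under isoflurane anaesthesia, terminal cardiac-puncture bleed; serum taken for transaminases and other chemistries. Sacrifice by cervical dislocation 48 h after last dose, with liver and spleen weighed at necropsy. Kidneys examined by histopathology.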

Mus musculus [3] = test: Acute toxicity in Balb/C mouse assessed as change in plasma chemistry at 1.5 to 6.0 umol/kg, ip administered thrice a week for 2 weeks measured 48 hrs after last dose; format: organism-based; details: in vivo; outline: as §1
Mus musculus [4] = test: Inhibition of IR expression in Balb/C mouse kidney assessed as reduction in IR-B transcript at 1.5 umol/kg, ip administered thrice a week for 2 weeks measured 48 hrs after last dose […]; format: functional, organism-based
Outline: (§2)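 Male Balb/c mice, n=4 per group, dosed i.p. in PBS and sacrificed 48 h after last dose. Liver, kidney and adipose tissue homogenised at once in 4 M guanidine isothiocyanate, 25 mM EDTA, 50 mM Tris-HCl pH 6. RNA purified on columns and run by fluorescence-based quantitative RT-PCR. Target transcript levels normalised to cyclophilin A and expressed relative to saline-treated controls.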

Mus musculus [5] = test: Inhibition of IR expression in Balb/C mouse adipose tissue assessed as upregulation of IR-A transcript at 6.0 umol/kg, ip administered thrice a week for 2 weeks measured 48 hrs after last dose by […]; format: functional; outline: as §2
Mus musculus [6] = test: Inhibition of IR expression in Balb/C mouse liver assessed as upregulation of IR-A transcript at 6.0 umol/kg, ip administered thrice a week for 2 weeks measured 48 hrs after last dose by quantitative RT-PCR analysis
Mus musculus [7] = test: Inhibition of IR expression in Balb/C mouse liver assessed as reduction in IR-B transcript at 6.0 umol/kg, ip administered thrice a week for 2 weeks measured 48 hrs after last dose […]; format: functional, organism-based; outline: as §2
Mus musculus [8] = test: Inhibition of IR expression in Balb/C mouse kidney assessed as upregulation of IR-A transcript at 6.0 umol/kg, ip administered thrice a week for 2 weeks measured 48 hrs after last dose […]; format: functional, organism-based; outline: as §2
Mus musculus [9] = test: Inhibition of IR expression in Balb/C mouse kidney assessed as reduction in IR-B transcript at 6.0 umol/kg, ip administered thrice a week for 2 weeks measured 48 hrs after last dose […]; format: functional, organism-based; outline: as §2
Mus musculus [10] = test: Acute toxicity in Balb/C mouse assessed as reduction in body weight at 1.5 to 6.0 umol/kg, ip administered thrice a week for 2 weeks measured 48 hrs after last dose; format: organism-based; details: in vivo; outline: as §1
Mus musculus [11] = test: Inhibition of IR expression in Balb/C mouse adipose tissue assessed as reduction in IR-B transcript at 6.0 umol/kg, ip administered thrice a week for 2 weeks measured 48 hrs after last dose […]; format: functional; outline: as §2
Mus musculus [12] = test: Inhibition of IR expression in Balb/C mouse kidney assessed as upregulation of IR-A transcript at 1.5 umol/kg, ip administered thrice a week for 2 weeks measured 48 hrs after last dose […]; format: functional, organism-based; outline: as §2
Mus musculus [13] = test: Inhibition of IR expression in Balb/C mouse liver assessed as upregulation of IR-A transcript at 1.5 umol/kg, ip administered thrice a week for 2 weeks measured 48 hrs after last dose by quantitative RT-PCR analysis
Mus musculus [14] = test: Acute toxicity in Balb/C mouse assessed as change in liver weight at 1.5 to 6.0 umol/kg, ip administered thrice a week for 2 weeks measured 48 hrs after last dose; format: organism-based; details: in vivo; outline: as §1
Mus musculus [15] = test: Toxicity in Balb/C mouse assessed as change in serum glucose levels at 40 mg/kg, ip administered thrice a week for 2 weeks measured 48 hrs after last dose; format: organism-based; design: dose 40 mg/kg, route intraperitoneal; details: in vivo
Outline: (§3)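 Male Balb/c mice, 6–8 wk, n=4/group, received compound i.p. in PBS (10 ul/g) 3x/wk for 2 wk. Body weight was monitored throughout. At 48 h after the last dose, mice were anesthetized with isoflurane and bled by cardiac puncture. Serum AST, ALT, BUN, bilirubin, glucose and triglycerides were compared with the saline group. ALT rise below 2x normal was counted as absent.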

Mus musculus [16] = test: Toxicity in Balb/C mouse assessed as change in serum triglyceride levels at 40 mg/kg, ip administered thrice a week for 2 weeks measured 48 hrs after last dose; format: organism-based; design: dose 40 mg/kg, route intraperitoneal; details: in vivo; outline: as §3
Mus musculus [17] = test: Inhibition of PTEN expression in Balb/C mouse kidney at 40 mg/kg, ip administered thrice a week for 2 weeks measured 48 hrs after last dose by Western blot analysis; format: functional, organism-based; design: dose 40 mg/kg
Outline: (§4)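 Male Balb/c mice, 6–8 wk, n=4/group, dosed i.p. in PBS 3x/wk for 2 wk and killed 48 h after the last dose. Tissue was homogenized in RIPA buffer with protease inhibitors, and protein was measured by Lowry assay. Lysates were run on 10% PAGE and blotted to PVDF. Blots were probed with rabbit anti-PTEN (1:1000) and HRP anti-rabbit (1:2500), with ECL detection.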

Mus musculus [18] = test: Inhibition of PTEN expression in Balb/C mouse liver at 40 mg/kg, ip administered thrice a week for 2 weeks measured 48 hrs after last dose by Western blot analysis; format: functional, organism-based; design: dose 40 mg/kg; outline: as §4
Mus musculus [19] = test: Toxicity in Balb/C mouse assessed as change in blood urea nitrogen levels at 40 mg/kg, ip administered thrice a week for 2 weeks measured 48 hrs after last dose; format: organism-based; design: dose 40 mg/kg, route intraperitoneal; details: in vivo; outline: as §3
Mus musculus [20] = test: Toxicity in Balb/C mouse assessed as change in body weight at 40 mg/kg, ip administered thrice a week for 2 weeks measured 48 hrs after last dose; format: organism-based; design: dose 40 mg/kg, route intraperitoneal; details: in vivo; outline: as §3
Mus musculus [21] = test: Toxicity in Balb/C mouse assessed as change in serum bilirubin levels at 40 mg/kg, ip administered thrice a week for 2 weeks measured 48 hrs after last dose; format: organism-based; design: dose 40 mg/kg, route intraperitoneal; details: in vivo; outline: as §3
BCL1 [22] = test: Inhibition of PTEN expression in mouse BCL1 cells after 62 hrs by Western blotting; format: functional, cell-based; details: BCL1, 62 h
Outline: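 BCL1 cells were grown in DMEM with 10% FBS at 37 °C, 5% CO2. Compound was delivered to 2×10^6 cells by electroporation (200 V, 1000 uF, 13 ohms), and cells were harvested 62 h later. Western blot of RIPA lysates used rabbit anti-PTEN and anti-CD40 (1:1000) with HRP secondary and ECL detection. PTEN was normalized to CD40. n=3, mean ± SD.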

Mus musculus [23] = test: Toxicity in Balb/C mouse assessed as change in serum AST levels at 40 mg/kg, ip administered thrice a week for 2 weeks measured 48 hrs after last dose; format: organism-based; design: dose 40 mg/kg, route intraperitoneal; details: in vivo; outline: as §3
Mus musculus [24] = test: Toxicity in Balb/C mouse assessed as change in serum ALT levels at 40 mg/kg, ip administered thrice a week for 2 weeks measured 48 hrs after last dose; format: organism-based; design: dose 40 mg/kg, route intraperitoneal; details: in vivo; outline: as §3

Cc1cn(CC(=O)N(CCNC(=O)CN(CCNC(=O)CN(CCNC(=O)CN(CCNC(=O)CN(CCNC(=O)CN(CCNC(=O)CN(CCNC(=O)CN(CCNC(=O)CN(CCNC(=O)CN(CCNC(=O)CN(CCNC(=O)CN(CCN)C(=O)Cn2ccc(N)nc2=O)C(=O)Cn2cnc3c(N)ncnc32)C(=O)Cn2ccc(N)nc2=O)C(=O)Cn2cnc3c(N)ncnc32)C(=O)Cn2cnc3c(=O)[nH]c(N)nc32)C(=O)Cn2cnc3c(N)ncnc32)C(=O)Cn2cc(C)c(=O)[nH]c2=O)C(=O)Cn2cnc3c(=O)[nH]c(N)nc32)C(=O)Cn2cnc3c(N)ncnc32)C(=O)Cn2ccc(N)nc2=O)C(=O)Cn2cnc3c(N)ncnc32)CC(=O)NCCN(CC(=O)NCCN(CC(=O)NCCN(CC(=O)N[C@@H](CCCCN)C(N)=O)C(=O)Cn2cnc3c(=O)[nH]c(N)nc32)C(=O)Cn2cnc3c(N)ncnc32)C(=O)Cn2cc(C)c(=O)[nH]c2=O)c(=O)[nH]c1=O
900 nM: IC50 (BCL1 [1])

COCCO[C@@H]1[C@H](OP(=O)(S)OC[C@H]2O[C@@H](n3cnc4c(N)ncnc43)[C@H](OCCOC)[C@@H]2O)[C@@H](COP(=O)(S)O[C@H]2[C@@H](OCCOC)[C@H](n3ccc(N)nc3=O)O[C@@H]2COP(=O)(S)O[C@H]2[C@@H](OCCOC)[C@H](n3cnc4c(N)ncnc43)O[C@@H]2COP(=O)(S)O[C@H]2[C@@H](OCCOC)[C@H](n3ccc(N)nc3=O)O[C@@H]2COP(=O)(S)O[C@H]2[C@@H](OCCOC)[C@H](n3cnc4c(=O)[nH]c(N)nc43)O[C@@H]2COP(=O)(S)O[C@H]2[C@@H](OCCOC)[C@H](n3cnc4c(=O)[nH]c(N)nc43)O[C@@H]2COP(=O)(S)O[C@H]2[C@@H](OCCOC)[C@H](n3ccc(N)nc3=O)O[C@@H]2COP(=O)(S)O[C@H]2C[C@H](n3cc(C)c(=O)[nH]c3=O)O[C@@H]2COP(=O)(S)O[C@H]2[C@@H](OCCOC)[C@H](n3ccc(N)nc3=O)O[C@@H]2COP(=O)(S)O[C@H]2[C@@H](OCCOC)[C@H](n3ccc(N)nc3=O)O[C@@H]2COP(=O)(S)O[C@H]2C[C@H](n3cc(C)c(=O)[nH]c3=O)O[C@@H]2COP(=O)(S)O[C@H]2[C@@H](OCCOC)[C@H](n3cnc4c(=O)[nH]c(N)nc43)O[C@@H]2COP(=O)(S)O[C@H]2C[C@H](n3cc(C)c(=O)[nH]c3=O)O[C@@H]2COP(=O)(S)O[C@H]2[C@@H](OCCOC)[C@H](n3ccc(N)nc3=O)O[C@@H]2COP(=O)(S)O[C@H]2[C@@H](OCCOC)[C@H](n3cnc4c(N)ncnc43)O[C@@H]2COP(=O)(S)O[C@H]2C[C@H](n3cc(C)c(=O)[nH]c3=O)O[C@@H]2COP(=O)(S)O[C@H]2[C@@H](OCCOC)[C@H](n3ccc(N)nc3=O)O[C@@H]2COP(=O)(S)O[C@H]2[C@@H](OCCOC)[C@H](n3ccc(N)nc3=O)O[C@@H]2COP(=O)(S)O[C@H]2[C@@H](OCCOC)[C@H](n3cnc4c(N)ncnc43)O[C@@H]2CO)O[C@H]1n1ccc(N)nc1=O (some centres undefined)
active: Activity (Mus musculus [5]) | Activity (Mus musculus [6]) | Activity (Mus musculus [7]) | Activity (Mus musculus [8]) | Activity (Mus musculus [11]) | Activity (Mus musculus [12]) | Activity (Mus musculus [13])
Non-toxic: Activity (Mus musculus [2]) | Activity (Mus musculus [3]) | Activity (Mus musculus [10]) | Activity (Mus musculus [14])
inactive: Activity (Mus musculus [4]) | Activity (Mus musculus [9])

COCCO[C@@H]1[C@H](OP(=O)(S)OC[C@H]2O[C@@H](n3cc(C)c(=O)[nH]c3=O)C[C@@H]2OP(=O)(S)OC[C@H]2O[C@@H](n3ccc(N)nc3=O)[C@H](OCCOC)[C@@H]2OP(=O)(S)OC[C@H]2O[C@@H](n3cnc4c(N)ncnc43)[C@H](OCCOC)[C@@H]2OP(=O)(S)OC[C@H]2O[C@@H](n3cnc4c(=O)[nH]c(N)nc43)[C@H](OCCOC)[C@@H]2OP(=O)(S)OC[C@H]2O[C@@H](n3ccc(N)nc3=O)[C@H](OCCOC)[C@@H]2OP(=O)(S)OC[C@H]2O[C@@H](n3cnc4c(N)ncnc43)[C@H](OCCOC)[C@@H]2OP(=O)(S)OC[C@H]2O[C@@H](n3ccc(N)nc3=O)[C@H](OCCOC)[C@@H]2OP(=O)(S)OC[C@H]2O[C@@H](n3cnc4c(N)ncnc43)[C@H](OCCOC)[C@@H]2OP(=O)(S)OC[C@H]2O[C@@H](n3cc(C)c(=O)[nH]c3=O)C[C@@H]2OP(=O)(S)OC[C@H]2O[C@@H](n3ccc(N)nc3=O)[C@H](OCCOC)[C@@H]2OP(=O)(S)OC[C@H]2O[C@@H](n3cc(C)c(=O)[nH]c3=O)C[C@@H]2OP(=O)(S)OC[C@H]2O[C@@H](n3cnc4c(N)ncnc43)[C@H](OCCOC)[C@@H]2OP(=O)(S)OC[C@H]2O[C@@H](n3ccc(N)nc3=O)[C@H](OCCOC)[C@@H]2OP(=O)(S)OC[C@H]2O[C@@H](n3cnc4c(N)ncnc43)[C@H](OCCOC)[C@@H]2OP(=O)(S)OC[C@H]2O[C@@H](n3cnc4c(N)ncnc43)[C@H](OCCOC)[C@@H]2OP(=O)(S)OC[C@H]2O[C@@H](n3cnc4c(=O)[nH]c(N)nc43)[C@H](OCCOC)[C@@H]2OP(=O)(S)OC[C@H]2O[C@@H](n3cnc4c(N)ncnc43)[C@H](OCCOC)[C@@H]2OP(=O)(S)OC[C@H]2O[C@@H](n3cnc4c(N)ncnc43)[C@H](OCCOC)[C@@H]2OP(=O)(S)OC[C@H]2O[C@@H](n3cnc4c(N)ncnc43)[C@H](OCCOC)[C@@H]2O)[C@@H](CO)O[C@H]1n1ccc(N)nc1=O (some centres undefined)
Non-toxic: Activity (Mus musculus [15]) | Activity (Mus musculus [16]) | Activity (Mus musculus [19]) | Activity (Mus musculus [20]) | Activity (Mus musculus [21]) | Activity (Mus musculus [23]) | Activity (Mus musculus [24])
inactive: inhibition (Mus musculus [17]) | inhibition (Mus musculus [18])
1000 nM: IC50 (BCL1 [22])
